PMC6299372 (International Journal of Biological Sciences, 2018)
pIC50, pKd, pKi: −log10 of the molar value.

Experiments:
MsepCSP5 = target: T1, MsepCSP5 (Mythimna separata, UniProt A0A5H2NAD7); experiment: Fluorescence competitive binding assay with the probe 1-NPN; conditions: for pIC50: displacement of 1-NPN from MsepCSP5; for pKi: Ki = IC50/(1+[1-NPN]/K1-NPN); for pKd: dissociation constant (Kd) of MsepCSP5/1-NPN complex, Scatchard plot
T1 sequence (A0A5H2NAD7 1-127): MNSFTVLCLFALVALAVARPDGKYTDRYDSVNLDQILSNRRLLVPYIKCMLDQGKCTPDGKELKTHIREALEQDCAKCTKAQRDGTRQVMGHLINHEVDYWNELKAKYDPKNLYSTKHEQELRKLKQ
How it was run: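 Recombinant MsepCSP5 was expressed in E. coli BL21(DE3) as inclusion bodies, refolded, Ni-affinity purified, and His-tag cleaved with enterokinase, then dialyzed into Tris-HCl at pH 5.0 or 7.4. Protein at 2 μM in 30 mM Tris-HCl was titrated with 1-NPN (0–20 μM final). Ex 337 nm, Em 360–600 nm, 25°C. Ligand stocks were in methanol. Kd came from Scatchard plots, and Ki from IC50 corrected for 1-NPN. Three independent replicates.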

M. separata [1] = experiment: Post-RNAi Y-tube olfactometer bioassay; format: in vivo, Mythimna separata; conditions: 72 h old moths of both sexes, after RNAi
How it was run: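 Seven-day-old pupae were injected with dsMsepCSP5 (1 µl of 2.5 µg µL-1) into abdominal segments 3–4. Non-injected and dsGFP-injected pupae served as controls. Pupae were held at 25±1°C and 70±5% RH until eclosion. 72 h-old moths of both sexes were tested in the same Y-tube assay (two volatiles, 10 µl vs liquid paraffin, 10 min per moth). 30 females and 30 males per volatile.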

M. separata [2] = experiment: Y-tube olfactometer behavioral bioassay; format: in vivo, Mythimna separata; conditions: for males attracted to / preferring the volatile: male moths; for males attracted to / preferring the volatile / females attracted to / preferring the volatile: volatile vs liquid paraffin control, 10 µl volatile; for behavioral response of M. separata to the volatile (in words): male and female moths; for females attracted to / preferring the volatile: female moths
How it was run: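 Y-tube olfactometer with arms 3.0 cm × 26 cm, charcoal-filtered humidified air at 6.0 L min-1. 10 µl volatile on 10×10 mm filter paper was set against a liquid paraffin control. Three-day-old moths were isolated about 30 min beforehand, and separate olfactometers were used per sex. Each moth had 10 min to respond. Tests ran in the dark under orange light, 1–2 h after sunset, at 25±1°C and 70±5% RH. 30 females and 30 males per volatile.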

Row | Molecule | pIC50 (MsepCSP5; IC50, pH 5.0) | pIC50 (MsepCSP5; IC50, pH 7.4) | pKi (MsepCSP5; Ki, pH 5.0) | pKi (MsepCSP5; Ki, pH 7.4) | binding affinity to MsepCSP5 (in words) (MsepCSP5; pH 5.0) | further results
1 | C=CC(C)(O)CCC=C(C)CCC=C(C)C (mixture of isomers) [Nerolidol] | 4.89 | 4.74 | 5.21 | 5.14 | high binding affinity | –
2 | c1ccc(Nc2cccc3ccccc23)cc1 [1-NPN, N-phenyl-1-naphthylamine, reference compound] | – | – | – | – | – | pKd (MsepCSP5; pH 5.0): 5.54; pKd (MsepCSP5; pH 7.4): 5.44
3 | C=CC(O)CCCCC (stereo not shown) [1-Octen-3-ol] | 5.04 | 4.79 | 5.36 | 5.19 | high binding affinity | preference of dsMsepCSP5-treated moths for the volatile (in words) (M. separata [1]): non-significant preference
4 | CCCCCC(C)O (stereo not shown) [2-Heptanol] | 5.10 | 4.20 | 5.42 | 4.60 | high binding affinity | males attracted to / preferring the volatile (M. separata [2]): 80%
5 | CCCCCCCCCC(C)=O [2-Undecanone] | 5.29 | 4.67 | 5.61 | 5.07 | – | behavioral response of M. separata to the volatile (in words) (M. separata [2]): no obvious preference
6 | CCCCCCCCCCCC(C)=O [2Tridecanone] | 4.98 | 4.86 | 5.31 | 5.26 | – | –
7 | CCC(O)CC [3-Pentanol] | 4.85 | 4.53 | 5.17 | 4.93 | high binding affinity | preference of dsMsepCSP5-treated moths for the volatile (in words) (M. separata [1]): non-significant preference; females attracted to / preferring the volatile (M. separata [2]): 80%
8 | Cc1ccc(C(C)C)cc1 [4-lsopropyltoluene] | – | – | – | – | – | pKi (MsepCSP5; pH 5.0): 4.84; pIC50 (MsepCSP5; pH 5.0): 4.52; pKi (MsepCSP5; pH 7.4): 4.68; pIC50 (MsepCSP5; pH 7.4): 4.28
9 | CC1=CC[C@@](O)(C(C)C)CC1 [(-)-Terpinen-4-ol] | – | – | – | – | – | pKi (MsepCSP5; pH 5.0): 5.36; pIC50 (MsepCSP5; pH 5.0): 5.04; pKi (MsepCSP5; pH 7.4): 4.87; pIC50 (MsepCSP5; pH 7.4): 4.46
10 | CC/C=C\CCO [Cis-3-hexen-1-ol] | 3.14 | 3.64 | 3.46 | 4.05 | – | –
11 | CC/C=C\CCOC(C)=O [Cis-3-hexenyl acetate] | 4.89 | 4.49 | 5.21 | 4.89 | – | –
12 | OC1CCCCC1 [Cyclohexanol] | 4.15 | 3.86 | 4.47 | 4.27 | – | –
13 | CCCCCCCCCCCC=O [Dodecyl aldehyde] | – | – | – | – | high binding | pKi (MsepCSP5; pH 5.0): 5.14; pIC50 (MsepCSP5; pH 5.0): 4.82; pKi (MsepCSP5; pH 7.4): 5.16; pIC50 (MsepCSP5; pH 7.4): 4.76
14 | CCCCCCCCCCCCCCCCCCCC [Eicosane] | 4.82 | 4.32 | 5.14 | 4.72 | – | –
15 | CCOC(C)=O [Ethylacetate] | 5.05 | 4.71 | 5.37 | 5.12 | – | –
16 | CC12CCC(CC1)C(C)(C)O2 [Eucalyptol] | 5.03 | 4.84 | 5.35 | 5.24 | high binding affinity | –
17 | CCCCCCCCCCCCCCCC [Hexadecane] | 4.13 | 4.23 | 4.45 | 4.64 | – | –

Row | Molecule | pIC50 (MsepCSP5; IC50, pH 5.0) | pIC50 (MsepCSP5; IC50, pH 7.4) | pKi (MsepCSP5; Ki, pH 5.0) | pKi (MsepCSP5; Ki, pH 7.4) | binding affinity to MsepCSP5 (in words) (MsepCSP5; pH 5.0) | further results
18 | CCCCCC=O [Hexanal] | 5.03 | 4.67 | 5.35 | 5.07 | high binding | –
19 | CCCCCC [Hexane] | 4.73 | 4.83 | 5.05 | 5.23 | – | –
20 | C=CC(C)(O)CCC=C(C)C (stereo not shown) [Linalool] | 4.38 | 4.18 | 4.71 | 4.59 | – | –
21 | COC(=O)c1ccccc1 [Methyl benzoate] | 4.96 | 4.32 | 5.29 | 4.73 | – | females attracted to / preferring the volatile (M. separata [2]): 70%; behavioral response of M. separata to the volatile (in words) (M. separata [2]): strong positive responses; males attracted to / preferring the volatile (M. separata [2]): 67%
22 | CCCCCCCCCCCCCCCCCCC [Nonadecane] | 4.82 | 4.31 | 5.15 | 4.71 | – | –
23 | CCCCCCCC [Octane] | 5.14 | 4.63 | 5.47 | 5.03 | – | –
24 | C=C(C)[C@H]1CC=C(C)CC1 [R-(+)-Limonene] | – | – | – | – | – | pKi (MsepCSP5; pH 5.0): 5.29; pIC50 (MsepCSP5; pH 5.0): 4.96; pKi (MsepCSP5; pH 7.4): 4.82; pIC50 (MsepCSP5; pH 7.4): 4.42
25 | CC1=CCC(=C(C)C)CC1 [Terpinolene] | 5.08 | 4.36 | 5.40 | 4.76 | – | –
26 | CCCCCCCCCCCCCC [Tetradecane] | 4.66 | 4.68 | 4.98 | 5.09 | – | –
27 | CCC/C=C/CO [Trans-2-hexen-1-ol] | 4.77 | 4.47 | 5.09 | 4.87 | high binding affinity | –
28 | CCC/C=C/C=O [Trans-2-hexenal] | 4.36 | 4.64 | 4.68 | 5.04 | moderate binding | –
29 | CCCCCCCCCCCCC [Tridecane] | 3.32 | 3.28 | 3.64 | 3.68 | – | –
30 | CC1=CC=C(C(C)C)CC1 [α -Terpinene] | – | – | – | – | – | pKi (MsepCSP5; pH 5.0): 5.09; pIC50 (MsepCSP5; pH 5.0): 4.77; pKi (MsepCSP5; pH 7.4): 5.06; pIC50 (MsepCSP5; pH 7.4): 4.65
31 | CC1=CC[C@@H](C(C)(C)O)CC1 [α -Terpineol] | 4.90 | 3.70 | 5.22 | 4.11 | high binding affinity | –
32 | CC(=O)/C=C/C1=C(C)CCCC1(C)C [β-Lonone] | – | – | – | – | – | pKi (MsepCSP5; pH 5.0): 5.68; pIC50 (MsepCSP5; pH 5.0): 5.36; pKi (MsepCSP5; pH 7.4): 5.30; pIC50 (MsepCSP5; pH 7.4): 4.89
33 | Farnesene | – | – | – | – | – | pKi (MsepCSP5; pH 5.0): 4.45; pIC50 (MsepCSP5; pH 5.0): 4.13; pKi (MsepCSP5; pH 7.4): 4.67; pIC50 (MsepCSP5; pH 7.4): 4.26
